# Experimental data published in ChEMBL document CHEMBL3399971.
# Tests used:
# [1] = Cytotoxicity against mouse BV2 cells by CytoTox96 non-radioactive cytotoxicity assay; format: cell-based, BV-2; conditions: for MNTC: BV2 cells, read-out: MNCC
# How it was run: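 BV2 murine microglia in DMEM with 10% FBS, 37°C, 5% CO2. Compounds in 0.02% DMSO (final) added 1 h before LPS (50 ng/ml), 24 h co-incubation. Viability by CytoTox96 non-radioactive kit. Value is the highest concentration without obvious cytotoxicity.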
# [2] = Selectivity index, ratio of MNCC against mouse BV2 cells to IC50 for mGluR5 in mouse BV2 cells; format: functional, BV-2
# [3] = molecular target: Metabotropic glutamate receptor 5 (Mus musculus, UniProt Q3UVX5); assay: Positive allosteric modulator activity at mGluR5 in mouse BV2 cells assessed as inhibition of nitric oxide production pre-treated 1 hr before lipopolysaccharide stimulation and measured 24 hrs post lipopolysaccharide stimulation by Griess reagent assay; format: cell-based, BV-2
# Chain of Metabotropic glutamate receptor 5 (Q3UVX5 whole entry): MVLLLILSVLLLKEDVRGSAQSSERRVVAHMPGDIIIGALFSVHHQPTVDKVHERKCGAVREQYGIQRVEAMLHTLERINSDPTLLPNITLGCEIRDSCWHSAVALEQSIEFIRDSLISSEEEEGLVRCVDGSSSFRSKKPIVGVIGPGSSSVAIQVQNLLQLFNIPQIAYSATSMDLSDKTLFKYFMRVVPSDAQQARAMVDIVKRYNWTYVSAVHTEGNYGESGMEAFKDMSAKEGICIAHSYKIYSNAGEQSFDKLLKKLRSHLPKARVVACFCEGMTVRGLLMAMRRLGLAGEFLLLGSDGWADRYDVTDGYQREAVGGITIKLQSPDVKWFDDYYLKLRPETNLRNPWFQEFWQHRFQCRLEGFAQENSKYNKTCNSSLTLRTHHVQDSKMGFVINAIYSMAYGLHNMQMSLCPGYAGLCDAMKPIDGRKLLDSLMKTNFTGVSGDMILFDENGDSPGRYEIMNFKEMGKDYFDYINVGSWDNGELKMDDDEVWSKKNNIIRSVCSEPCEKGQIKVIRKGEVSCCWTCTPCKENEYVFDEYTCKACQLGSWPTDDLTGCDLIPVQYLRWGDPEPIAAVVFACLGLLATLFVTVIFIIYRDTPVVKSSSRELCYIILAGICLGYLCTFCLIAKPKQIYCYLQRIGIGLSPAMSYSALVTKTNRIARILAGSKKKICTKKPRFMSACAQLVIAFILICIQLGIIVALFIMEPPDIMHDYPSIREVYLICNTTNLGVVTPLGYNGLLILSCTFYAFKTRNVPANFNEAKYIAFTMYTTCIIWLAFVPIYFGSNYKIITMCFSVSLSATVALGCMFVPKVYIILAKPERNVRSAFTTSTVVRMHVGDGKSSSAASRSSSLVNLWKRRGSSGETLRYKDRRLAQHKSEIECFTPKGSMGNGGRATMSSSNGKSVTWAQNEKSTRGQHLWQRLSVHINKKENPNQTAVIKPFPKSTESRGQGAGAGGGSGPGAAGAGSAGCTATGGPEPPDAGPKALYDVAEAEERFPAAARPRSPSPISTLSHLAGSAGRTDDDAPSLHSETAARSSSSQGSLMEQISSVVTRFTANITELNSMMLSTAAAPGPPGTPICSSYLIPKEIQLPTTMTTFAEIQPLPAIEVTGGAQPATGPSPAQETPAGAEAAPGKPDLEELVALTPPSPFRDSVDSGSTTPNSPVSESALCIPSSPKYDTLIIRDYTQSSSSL
# How it was run: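 BV2 microglia grown in DMEM plus 10% FBS at 37°C, 5% CO2. Pretreated 1 h with compound in 0.02% DMSO (final), then stimulated with LPS 50 ng/ml for 24 h. Read-out is supernatant nitrite by Griess reagent as a proxy for NO. IC50 is the mean of three independent experiments.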
SMILES,IC50 ([3]; read-out: IC50) [µM],IC50 ([3]; bv-2),MNTC [1] [mM],Selectivity Index [2],MNCC ([1]; bv-2)
COc1cc(C(=O)Nc2nc3ccccc3[nH]2)ccc1S(N)(=O)=O,150,–,1,6.59,–
O=C(Nc1nc2ccccc2[nH]1)c1ccc([N+](=O)[O-])cc1,33,–,0.3,9.2,–
O=C(Nc1nc2ccccc2[nH]1)c1ccncc1,–,–,1,–,–
O=C(Nc1nc2ccccc2[nH]1)C1CCCCC1,42,–,1,24.1,–
COc1cccc(C(=O)Nc2nc3ccccc3[nH]2)c1,120,–,1,8.06,–
O=C(Nc1nc2ccccc2[nH]1)c1cc(C(F)(F)F)ccc1C(F)(F)F,34,–,0.06,1.74,–
O=C(Nc1nc2ccccc2[nH]1)c1ccccc1C(F)(F)F,88,–,1,11.3,–
O=C(Nc1nc2ccccc2[nH]1)c1ccccc1F,36,–,1,28,–
O=C(Nc1nc2ccccc2[nH]1)c1ccccn1,–,ND(Insoluble),–,–,ND(Insoluble)
COc1ccc(C(=O)Nc2nc3ccccc3[nH]2)cc1,100,–,1,10.1,–
O=C(Nc1nc2ccccc2[nH]1)c1ccc(C(F)(F)F)cc1,59,–,1,16.9,–
O=C(Nc1nc2ccccc2[nH]1)c1ccccc1Cl,110,–,0.3,2.67,–
Fc1cccc(/C=N/N=C/c2cccc(F)c2)c1,–,–,0.5,–,–
O=C(Nc1nc2ccccc2[nH]1)c1ccccc1,160,–,1,6.17,–
CN(C(=O)c1cccc(Cl)c1)c1nc2ccccc2[nH]1,210,–,1,4.85,–
O=C(Sc1nc2ccccc2[nH]1)c1cccc(Cl)c1,160,–,1,6.36,–

# Further molecules by falling IC50 ([3]; read-out: IC50), results first:
IC50 ([3]; read-out: IC50) [µM],IC50 ([3]; bv-2),SMILES,MNTC [1] [mM],Selectivity Index [2],MNCC ([1]; bv-2)
29,–,O=C(Nc1nc2ccccc2[nH]1)c1cccc(Cl)c1,1,34.6,–
29,–,O=C(Nc1nc2ccccc2[nH]1)c1cccc([N+](=O)[O-])c1,1,–,–
25,–,O=C(Nc1nc2ccccc2[nH]1)c1ccc(Cl)cc1,1,40.4,–
22,–,O=C(/C=C/c1ccncc1)Nc1nc2ccccc2[nH]1,1,44.8,–
20,–,CN(C)c1cccc(C(=O)Nc2nc3ccccc3[nH]2)c1,0.3,14.7,–
15,–,O=C(Nc1nc2ccccc2[nH]1)C1CCC1,0.06,3.97,–
15,–,O=C(Nc1nc2ccccc2[nH]1)c1ccc(F)cc1,1,67.1,–
12,–,O=C(Nc1nc2ccccc2[nH]1)c1cccc(C(F)(F)F)c1,0.2,17.2,–
12,–,O=C(Nc1nc2ccccc2[nH]1)c1cc(Cl)ccc1Cl,0.1,8.33,–
9.8,–,O=C(Nc1nc2ccccc2[nH]1)c1ccc(Cl)c(Cl)c1,0.1,10.2,–
6.4,–,O=C(Nc1nc2ccccc2[nH]1)c1cc(Cl)cc(Cl)c1,0.8,125,–
